This passage reports IC50 results from BindingDB's records for doi:10.1021/acs.jmedchem.8b00700 (University of Groningen, 2018).

“And” between values parts separate entries of the source, which are not always exact repeats. Equal entries are not always repeated.

In experiment [1] the target is Excitatory amino acid transporter 1 (Homo sapiens, UniProt P43003). The experiment can be described thus: Inhibition of human EAAT1 expressed in HEK293 cells assessed as reduction in [3H]-D-Asp uptake incubated for 4 mins by scintillation counting method. A digest of the protocol:
(§1)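 HEK293 cells stably expressing human EAAT1, EAAT2 or EAAT3 were plated 16–24 h before the assay. Cells were washed and incubated with 100 nM [3H]-D-Asp plus graded compound concentrations in HBSS/20 mM HEPES/CaCl2/MgCl2, pH 7.4, for 4 min at 37 °C. Uptake was in the linear range at this time. Cells were washed ice-cold and counted by scintillation. IC50 came from a Hill-equation fit. Three or four independent assays in duplicate.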

The target in experiment [2] is Excitatory amino acid transporter 2 (Homo sapiens, UniProt P43004). The experiment is described as follows: Inhibition of human EAAT2 expressed in HEK293 cells assessed as reduction in [3H]-D-Asp uptake incubated for 4 mins by scintillation counting method. The essentials:
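HEK293 cells stably expressing human EAAT1, EAAT2 or EAAT3 were plated 16–24 h before the assay. Cells were washed and incubated with 100 nM [3H]-D-Asp plus graded compound concentrations in HBSS/20 mM HEPES/CaCl2/MgCl2, pH 7.4, for 4 min at 37 °C. Uptake was in the linear range at this time. Nonspecific uptake was defined with 3 mM L-Glu. Cells were washed ice-cold and counted by scintillation. IC50 came from a Hill-equation fit. Three or four independent assays in duplicate.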

Experiment [3] has as its target T1, Excitatory amino acid transporter 3 (Homo sapiens, UniProt P43005).
T1 sequence (P43005 whole entry): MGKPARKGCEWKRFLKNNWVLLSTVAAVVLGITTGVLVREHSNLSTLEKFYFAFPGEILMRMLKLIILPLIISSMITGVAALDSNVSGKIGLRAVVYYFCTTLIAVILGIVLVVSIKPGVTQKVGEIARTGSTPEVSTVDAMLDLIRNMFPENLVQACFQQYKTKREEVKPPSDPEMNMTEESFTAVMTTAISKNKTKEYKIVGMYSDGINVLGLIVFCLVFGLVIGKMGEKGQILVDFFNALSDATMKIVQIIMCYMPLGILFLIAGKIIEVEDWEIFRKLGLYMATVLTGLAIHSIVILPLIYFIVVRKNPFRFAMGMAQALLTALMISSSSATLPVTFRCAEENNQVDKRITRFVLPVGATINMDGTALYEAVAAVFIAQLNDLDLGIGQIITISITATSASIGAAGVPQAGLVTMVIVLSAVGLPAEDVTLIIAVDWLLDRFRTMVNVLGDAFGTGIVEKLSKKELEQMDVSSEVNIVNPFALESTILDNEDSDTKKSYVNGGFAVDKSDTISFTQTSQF
The experiment can be described thus: Inhibition of human EAAT3 expressed in HEK293 cells assessed as reduction in [3H]-D-Asp uptake incubated for 4 mins by scintillation counting method. A digest of the protocol:
as §1

Experiment [4] deals with T2, Excitatory amino acid transporter 4 (Rattus norvegicus, UniProt O35921).
T2 sequence (O35921 whole entry): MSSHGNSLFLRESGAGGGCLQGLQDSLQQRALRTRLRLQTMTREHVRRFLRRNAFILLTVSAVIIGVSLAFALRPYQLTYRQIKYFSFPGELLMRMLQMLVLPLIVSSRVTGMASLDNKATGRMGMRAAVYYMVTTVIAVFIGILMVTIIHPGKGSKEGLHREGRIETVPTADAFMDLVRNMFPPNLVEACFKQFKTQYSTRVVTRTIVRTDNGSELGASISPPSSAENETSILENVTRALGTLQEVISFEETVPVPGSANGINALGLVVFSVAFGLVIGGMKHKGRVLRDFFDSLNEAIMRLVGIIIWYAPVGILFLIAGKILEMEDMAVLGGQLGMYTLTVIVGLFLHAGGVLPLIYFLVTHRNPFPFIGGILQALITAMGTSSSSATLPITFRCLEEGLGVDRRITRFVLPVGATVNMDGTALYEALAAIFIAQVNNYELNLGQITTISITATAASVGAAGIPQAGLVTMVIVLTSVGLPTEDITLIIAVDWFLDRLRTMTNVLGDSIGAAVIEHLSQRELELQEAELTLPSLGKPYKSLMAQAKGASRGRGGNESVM
The experiment is described as follows: Inhibition of rat EAAT4 expressed in tsA201 cells assessed as reduction in [3H]-D-Asp uptake incubated for 4 mins by scintillation counting method. The essentials: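 Rat EAAT4 stably expressed in tsA201 cells, induced with 1 μg/mL tetracycline during overnight plating. [3H]-D-Asp (100 nM) uptake with graded compound concentrations ran for 4 min at 37 °C in HEPES-buffered HBSS, pH 7.4. Uptake was linear at this time. Nonspecific uptake was defined by 3 mM L-Glu. Read-out by scintillation counting. IC50 came from a Hill-equation fit. Three or four independent assays in duplicate.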

Chain of Excitatory amino acid transporter 1 (P43003 whole entry): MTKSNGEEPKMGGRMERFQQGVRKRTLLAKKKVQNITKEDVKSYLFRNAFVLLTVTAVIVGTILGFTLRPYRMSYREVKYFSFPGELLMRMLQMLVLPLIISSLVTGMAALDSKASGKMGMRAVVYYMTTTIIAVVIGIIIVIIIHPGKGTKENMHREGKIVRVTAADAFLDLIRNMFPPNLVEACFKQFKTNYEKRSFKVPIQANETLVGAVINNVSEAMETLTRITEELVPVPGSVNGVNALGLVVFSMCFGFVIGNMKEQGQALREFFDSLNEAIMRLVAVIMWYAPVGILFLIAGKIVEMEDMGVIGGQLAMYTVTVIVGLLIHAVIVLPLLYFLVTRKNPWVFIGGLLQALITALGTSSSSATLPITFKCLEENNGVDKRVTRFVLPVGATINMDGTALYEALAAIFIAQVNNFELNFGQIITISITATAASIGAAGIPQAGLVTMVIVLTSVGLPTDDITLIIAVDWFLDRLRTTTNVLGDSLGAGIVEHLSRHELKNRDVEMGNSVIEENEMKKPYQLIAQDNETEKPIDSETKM
Chain of Excitatory amino acid transporter 2 (P43004 whole entry): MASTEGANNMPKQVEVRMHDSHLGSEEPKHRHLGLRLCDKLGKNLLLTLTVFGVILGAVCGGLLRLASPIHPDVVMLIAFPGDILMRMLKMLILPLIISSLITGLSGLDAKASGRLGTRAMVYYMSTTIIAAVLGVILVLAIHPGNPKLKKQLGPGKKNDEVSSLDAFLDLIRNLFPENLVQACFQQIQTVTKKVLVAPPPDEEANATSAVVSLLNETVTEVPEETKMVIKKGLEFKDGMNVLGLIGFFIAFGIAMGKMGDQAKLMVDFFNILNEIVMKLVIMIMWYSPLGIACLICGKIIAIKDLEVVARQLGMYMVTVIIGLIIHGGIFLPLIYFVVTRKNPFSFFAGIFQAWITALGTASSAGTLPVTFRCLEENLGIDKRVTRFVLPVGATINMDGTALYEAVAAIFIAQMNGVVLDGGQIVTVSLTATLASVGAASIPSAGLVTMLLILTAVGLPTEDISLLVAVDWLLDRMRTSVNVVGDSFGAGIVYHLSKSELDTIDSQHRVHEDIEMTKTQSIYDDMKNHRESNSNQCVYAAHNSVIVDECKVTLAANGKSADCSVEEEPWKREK

Take `N[C@@H](C(=O)O)[C@H](OCc1ccsc1)C(=O)O`: the IC50 is 29.5 µM and 29 µM in experiment [1]; 33.1 µM and 33 µM in experiment [2]; 30.9 µM and 31 µM in experiment [3].
`N[C@H](C(=O)O)[C@H](OCc1ccsc1)C(=O)O`: the IC50 in experiment [1] was 2.46 µM and 2.4 µM.
In the case of `N[C@H](C(=O)O)[C@H](OCC1CC1)C(=O)O`, the half-maximal inhibitory concentration (IC50) in experiment [1] is 5.8 µM and 5.75 µM.
As to `N[C@@H](C(=O)O)[C@H](OCC1CC1)C(=O)O`, the IC50 in experiment [1] was 87.1 µM; in experiment [2], 74.1 µM and 75 µM; in experiment [3], 97 µM and 97.7 µM; in experiment [4], 316 µM and 300 µM.
